pIC50: −log10 of the molar value.
Legend:
MCF7 [1] = test: Growth-Inhibitory activity against MCF-7 Cells in the presence of S-9 Mix; assay type: functional, cell-based; conditions: Homo sapiens
Procedure, shortened: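 MCF-7 cells were exposed to compound for 6 days and counted with a microcell counter. S-9 mix was in the medium at 0.125% of a 30% S-9 mix solution. That solution was made from rat liver S-9, glucose 6-phosphate, β-NADPH, 20 mM HEPES, 50 mM MgCl2, 330 mM KCl and water.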

MCF7 [2] = test: Growth-Inhibitory activity against MCF-7 Cells in the absence of S-9 Mix; assay type: functional, cell-based, Homo sapiens
Procedure, shortened: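 MCF-7 cells were exposed to compound for 6 days in medium without S-9 mix, and cells were counted with a microcell counter.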

ACHN = test: In vitro Growth Inhibitory activity against ACHN Human kidney cancer cell line; assay type: functional, cell-based
Procedure, shortened: (§1)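 Cells were grown with 10% FBS. Seeding per well was 3 × 10^3 for Ishikawa, 5 × 10^3 for Hep-G2, 2.5 × 10^3 for WiDr and 1.5 × 10^3 for ACHN. Exposure lasted 6 days, followed by microcell-counter cell counts.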

A-431 = test: In vitro Growth Inhibitory activity against A431 Human vulva cancer cell line; assay type: functional, cell-based
Procedure, shortened: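 A431 was seeded at 1.5 × 10^3 cells/well in Dulbecco's modified Eagle's medium with FBS, treated for 6 days, and counted with a microcell counter.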

A2780 = test: In vitro Growth Inhibitory activity against A2780 Human ovarian cancer cell line; assay type: functional, cell-based
Procedure, shortened: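 A2780 was seeded at 1 × 10^3 cells/well in RPMI 1640 with 5% FBS, exposed to compound for 6 days, and counted with a microcell counter.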

HepG2 = test: In vitro Growth Inhibitory activity against HepG2 Human liver cancer cell line; assay type: functional, cell-based; procedure, shortened: as §1
Ishikawa = test: In vitro Growth Inhibitory activity against Ishikawa Human endometrial cancer cell line; assay type: functional, cell-based; procedure, shortened: as §1
MKN-28 = test: In vitro Growth Inhibitory activity against MKN Human stomach cancer cell line; assay type: functional, cell-based
Procedure, shortened: (§2)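 Cells were grown in RPMI 1640 with 10% FBS. Seeding per well was 3 × 10^3 for T-47D and OVCAR-3, and 1.5 × 10^3 for MKN-28 and PSN-1. Compound exposure lasted 6 days, and cells were counted with a microcell counter.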

MDA-MB-453 = test: In vitro Growth Inhibitory activity against MD-453 Human breast cancer cell line; assay type: functional, cell-based
Procedure, shortened: (§3)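 Each cell line was treated for 6 days, and growth was read by counting cells with a microcell counter.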

MCF7 [3] = test: In vitro Growth Inhibitory activity against MCF-7 Human breast cancer cell line; assay type: functional, cell-based; procedure, shortened: as §3
OVCAR-3 = test: In vitro Growth Inhibitory activity against OVCAR-3 Human ovarian cancer cell line; assay type: functional, cell-based; procedure, shortened: as §2
PSN1 = test: In vitro Growth Inhibitory activity against PSN-1 Human pancreas cancer cell line; assay type: functional, cell-based; procedure, shortened: as §2
SK-BR-3 = test: In vitro Growth Inhibitory activity against SK-BR-3 Human breast cancer cell line; assay type: functional, cell-based
Procedure, shortened: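 SK-BR-3 was seeded at 1 × 10^4 cells/well in McCoy's 5a with 10% FBS, treated for 6 days, and counted with a microcell counter.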

T47D = test: In vitro Growth Inhibitory activity against T-47D Human breast cancer cell line; assay type: functional, cell-based; procedure, shortened: as §2
WiDr = test: In vitro Growth Inhibitory activity against WiDr Human colon cancer cell line; assay type: functional, cell-based; procedure, shortened: as §1

pIC50 (MCF7 [1])	pIC50 (MCF7 [2]; Homo sapiens, MCF7)	Structure (SMILES)	further results
< 5.00	8.41	Nc1ccc(-c2cc(=O)c3c(N)c(Cl)ccc3o2)cc1	
6.60	8.01	Nc1ccc(-c2cc(=O)c3c(N)ccc(Cl)c3o2)cc1	
7.34	8.22	Nc1ccc(-c2cc(=O)c3c(N)c(F)cc(F)c3o2)cc1	
6.21	7.28	Nc1ccc(-c2cc(=O)c3c(N)c(Cl)cc(Cl)c3o2)cc1	
4.80	5.28	Nc1ccc(-c2cc(=O)c3c(N)ccc(O)c3o2)cc1	
	5.20	Nc1ccc(-c2cc(=O)c3c(N)c(Br)cc(Br)c3o2)cc1	
6.77	8.16	Nc1ccc(-c2cc(=O)c3c(N)ccc(F)c3o2)cc1	

The remaining lines, values behind:

Structure (SMILES)	pIC50 (MCF7 [1])	pIC50 (MCF7 [2]; Homo sapiens, MCF7)	further results
Cc1ccc(N)c2c(=O)cc(-c3ccc(N)c(F)c3)oc12	6.74	7.82	
COc1ccc(N)c2c(=O)cc(-c3ccc(N)cc3)oc12		4.68	pIC50 (MCF7 [2]; mcf7): 4.72
Nc1c(F)cc(-c2cc(=O)c3c(N)c(F)cc(F)c3o2)cc1F	7.05	8.40	
Nc1ccc(-c2cc(=O)c3c(N)c(F)ccc3o2)cc1	6.89	8.36	
Nc1ccc(-c2cc(=O)c3c(N)c(F)cc(F)c3o2)cc1F	7.60	8.92	pIC50 (ACHN): < 6.00; pIC50 (A-431): < 6.00; pIC50 (A2780): 8.89; pIC50 (HepG2): 8.55; pIC50 (Ishikawa): 7.89; pIC50 (MKN-28): < 6.00; pIC50 (MDA-MB-453): < 6.00; pIC50 (MCF7 [3]): 8.92; pIC50 (OVCAR-3): 7.85; pIC50 (PSN1): < 6.00; pIC50 (SK-BR-3): 8.60; pIC50 (T47D): 7.51; pIC50 (WiDr): < 6.00
Nc1ccc(-c2cc(=O)c3c(N)cccc3o2)cc1	6.68	8.14	
Cc1cc(C)c2oc(-c3ccc(N)c(F)c3)cc(=O)c2c1N	6.96	7.44	

Reference: ChEMBL document CHEMBL1130063, “Design and synthesis of potent antitumor 5,4'-diaminoflavone derivatives based on metabolic considerations” (J Med Chem, 1997)
